In ChEMBL document CHEMBL4373640, “Synthesis and antitumor activity of aza-brazilan derivatives containing imidazolium salt pharmacophores” (Medchemcomm, 2019):

Legend:
Assay type in all cases: functional, cell-based
SW480 = assay: Cytotoxicity against human SW480 cells assessed as reduction in cell viability after 48 hrs by MTS assay; details: SW480, 48 h
Method in brief: (§1)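 Cells (5 × 10^3 per well) were plated 12 h before treatment, then exposed continuously to compound for 48 h. MTS was added, with 1–4 h incubation at 37 °C and OD read at 490 nm. IC50 is the concentration cutting OD by 50% versus untreated cells, taken from dose–response curves. Values are the mean of three independent determinations.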

[1] = Cytotoxicity against human SMMC-7221 cells assessed as reduction in cell viability after 48 hrs by MTS assay; details: SMMC-7221, 48 h; method in brief: as §1
MCF7 = assay: Cytotoxicity against human MCF7 cells assessed as reduction in cell viability after 48 hrs by MTS assay; details: MCF7, 48 h; method in brief: as §1
A549 = assay: Cytotoxicity against human A549 cells assessed as reduction in cell viability after 48 hrs by MTS assay; details: A549, 48 h; method in brief: as §1

| Compound | IC50 (SW480) [nM] | IC50 [1] [nM] | IC50 (MCF7) [nM] | IC50 (A549) [nM] |
| --- | --- | --- | --- | --- |
| COc1ccc(C(=O)C[n+]2c(C)n(CCC(=O)N3C[C@@H]4Cc5ccccc5[C@@H]4c4cccc(OC)c43)c3ccccc32)cc1 | 2650 | 4620 | 3120 | 10600 |
| COc1cccc2c1N(CCCn1c[n+](Cc3ccc4ccccc4c3)c3cc(C)c(C)cc31)C[C@@H]1Cc3ccc(Br)cc3[C@H]21 | 3920 | 2160 | 840 | 5620 |
| COc1cccc2c1N(C(=O)CCn1c(C)[n+](Cc3ccc4ccccc4c3)c3ccccc31)C[C@@H]1Cc3ccccc3[C@H]21 | 770 | 1450 | 960 | 3680 |
| COc1ccc(C(=O)C[n+]2c(C)n(CCCN3C[C@@H]4Cc5cc(OC)c(OC)cc5[C@@H]4c4cccc(OC)c43)c3ccccc32)cc1 | 2340 | 5360 | 3360 | 14400 |
| COc1cccc2c1N(CCCn1c[n+](Cc3ccc(C)cc3)c3cc(C)c(C)cc31)C[C@@H]1Cc3ccccc3[C@H]21 | 560 | 660 | 670 | 1510 |
| COc1ccc(C(=O)C[n+]2cn(CCCN3C[C@@H]4Cc5cc(OC)c(OC)cc5[C@@H]4c4cccc(OC)c43)c3cc(C)c(C)cc32)cc1 | 1800 | 4500 | 2140 | 8270 |
| COc1cc2c(cc1OC)[C@@H]1c3cccc(OC)c3N(CCCn3c[n+](CC(=O)c4ccc5ccccc5c4)c4cc(C)c(C)cc43)C[C@@H]1C2 | 1380 | 1710 | 1120 | 4910 |
| COc1cccc2c1N(CCCn1c(C)nc3ccccc31)C[C@@H]1Cc3ccc(Br)cc3[C@H]21 | > 20000 | > 20000 | > 20000 | > 20000 |
| COc1cc2c(cc1OC)[C@@H]1c3cccc(OC)c3N(C(=O)CCn3cnc4cc(C)c(C)cc43)C[C@@H]1C2 | > 20000 | > 20000 | > 20000 | > 20000 |
| COc1cc2c(cc1OC)[C@@H]1c3cccc(OC)c3N(C(=O)CCn3c(C)nc4ccccc43)C[C@@H]1C2 | > 20000 | > 20000 | > 20000 | > 20000 |
| COc1cccc2c1N(CCCn1c(C)nc3ccccc31)C[C@@H]1Cc3ccccc3[C@H]21 | > 20000 | > 20000 | > 20000 | > 20000 |
| COc1cccc2c1N(C(=O)CCn1c[n+](CC(=O)c3ccc4ccccc4c3)c3cc(C)c(C)cc31)C[C@@H]1Cc3ccccc3[C@H]21 | 1350 | 1120 | 1010 | 1990 |
| COc1cccc2c1N(C(=O)CCn1c(C)[n+](CC(=O)c3ccc4ccccc4c3)c3ccccc31)C[C@@H]1Cc3ccccc3[C@H]21 | 1440 | 1510 | 1460 | 4710 |
| COc1cccc2c1N(C(=O)CCn1c(C)[n+](Cc3ccc(C)cc3)c3ccccc31)C[C@@H]1Cc3ccccc3[C@H]21 | 1570 | 2040 | 1570 | 6270 |
| COc1cc2c(cc1OC)[C@@H]1c3cccc(OC)c3N(CCCn3cnc4cc(C)c(C)cc43)C[C@@H]1C2 | > 20000 | > 20000 | > 20000 | > 20000 |
| COc1cc2c(cc1OC)[C@@H]1c3cccc(OC)c3N(CCCn3c(C)[n+](Cc4ccc5ccccc5c4)c4ccccc43)C[C@@H]1C2 | 1500 | 1130 | 1070 | 1530 |
| COc1cccc2c1N(C(=O)CCn1c[n+](Cc3ccc4ccccc4c3)c3cc(C)c(C)cc31)C[C@@H]1Cc3ccc(Br)cc3[C@H]21 | 1050 | 1090 | 1050 | 1450 |
| COc1cccc2c1N(C(=O)CCn1cnc3cc(C)c(C)cc31)C[C@@H]1Cc3ccc(Br)cc3[C@H]21 | > 20000 | > 20000 | > 20000 | > 20000 |
| COc1cccc2c1N(CCCn1c[n+](Cc3ccc4ccccc4c3)c3cc(C)c(C)cc31)C[C@@H]1Cc3ccccc3[C@H]21 | 930 | 850 | 910 | 1510 |
| COc1cccc2c1N(C(=O)CCn1c(C)[n+](CC(=O)c3ccc4ccccc4c3)c3ccccc31)C[C@@H]1Cc3ccc(Br)cc3[C@H]21 | 1750 | 1580 | 1430 | 2630 |
| COc1cccc2c1N(CCCn1c(C)[n+](Cc3ccc4ccccc4c3)c3ccccc31)C[C@@H]1Cc3ccccc3[C@H]21 | 2160 | 2060 | 1020 | 5740 |

| Compound | IC50 (SW480) [nM] | IC50 [1] [nM] | IC50 (MCF7) [nM] | IC50 (A549) [nM] |
| --- | --- | --- | --- | --- |
| COc1cccc2c1N(CCCn1c(C)[n+](CC(=O)c3ccc4ccccc4c3)c3ccccc31)C[C@@H]1Cc3ccccc3[C@H]21 | 1800 | 2010 | 1360 | 5320 |
| COc1cc2c(cc1OC)[C@@H]1c3cccc(OC)c3N(CCCn3c(C)[n+](CC(=O)c4ccc5ccccc5c4)c4ccccc43)C[C@@H]1C2 | 2060 | 5460 | 2160 | 8260 |
| COc1cccc2c1N(CCCn1cnc3cc(C)c(C)cc31)C[C@@H]1Cc3ccc(Br)cc3[C@H]21 | > 20000 | > 20000 | > 20000 | > 20000 |
| COc1cccc2c1N(CCCn1c(C)[n+](Cc3ccc4ccccc4c3)c3ccccc31)C[C@@H]1Cc3ccc(Br)cc3[C@H]21 | 1280 | 1080 | 920 | 1890 |
| COc1cc2c(cc1OC)[C@@H]1c3cccc(OC)c3N(C(=O)CCn3c(C)[n+](CC(=O)c4ccc5ccccc5c4)c4ccccc43)C[C@@H]1C2 | 3790 | 6530 | 4670 | 9290 |
| COc1cc2c(cc1OC)[C@@H]1c3cccc(OC)c3N(CCCn3c(C)nc4ccccc43)C[C@@H]1C2 | > 20000 | > 20000 | > 20000 | > 20000 |
| COc1cccc2c1N(CCCn1c(C)[n+](Cc3ccc(C)cc3)c3ccccc31)C[C@@H]1Cc3ccc(Br)cc3[C@H]21 | 1620 | 980 | 1080 | 1420 |
| COc1cccc2c1N(C(=O)CCn1c(C)nc3ccccc31)C[C@@H]1Cc3ccc(Br)cc3[C@H]21 | > 20000 | > 20000 | > 20000 | > 20000 |
| COc1ccc(C(=O)C[n+]2c(C)n(CCC(=O)N3C[C@@H]4Cc5cc(OC)c(OC)cc5[C@@H]4c4cccc(OC)c43)c3ccccc32)cc1 | 15400 | > 20000 | > 20000 | > 20000 |
| COc1cccc2c1N(CCCn1c[n+](CC(=O)c3ccc4ccccc4c3)c3cc(C)c(C)cc31)C[C@@H]1Cc3ccc(Br)cc3[C@H]21 | 4260 | 1350 | 1580 | 3480 |
| COc1cccc2c1N(CCCn1c(C)[n+](Cc3ccc(C)cc3)c3ccccc31)C[C@@H]1Cc3ccccc3[C@H]21 | 1660 | 1800 | 1470 | 4250 |
| COc1cccc2c1N(C(=O)CCn1c[n+](Cc3ccc4ccccc4c3)c3cc(C)c(C)cc31)C[C@@H]1Cc3ccccc3[C@H]21 | 970 | 1030 | 930 | 2580 |
| COc1cccc2c1N(CCCn1c[n+](CC(=O)c3ccc4ccccc4c3)c3cc(C)c(C)cc31)C[C@@H]1Cc3ccccc3[C@H]21 | 1460 | 1090 | 910 | 1470 |
| COc1cc2c(cc1OC)[C@@H]1c3cccc(OC)c3N(CCCn3c[n+](Cc4ccc(C)cc4)c4cc(C)c(C)cc43)C[C@@H]1C2 | 2000 | 1710 | 2000 | 4830 |
| COc1cccc2c1N(C(=O)CCn1c[n+](CC(=O)c3ccc4ccccc4c3)c3cc(C)c(C)cc31)C[C@@H]1Cc3ccc(Br)cc3[C@H]21 | 1830 | 1000 | 1220 | 1110 |
| COc1cccc2c1N(C(=O)CCn1c(C)nc3ccccc31)C[C@@H]1Cc3ccccc3[C@H]21 | > 20000 | > 20000 | > 20000 | > 20000 |
| COc1cc2c(cc1OC)[C@@H]1c3cccc(OC)c3N(CCCn3c(C)[n+](Cc4ccc(C)cc4)c4ccccc43)C[C@@H]1C2 | 3510 | 6490 | 5540 | 14400 |
| COc1cccc2c1N(CCCn1cnc3cc(C)c(C)cc31)C[C@@H]1Cc3ccccc3[C@H]21 | > 20000 | > 20000 | > 20000 | > 20000 |
| COc1ccc(C(=O)C[n+]2cn(CCCN3C[C@@H]4Cc5ccccc5[C@@H]4c4cccc(OC)c43)c3cc(C)c(C)cc32)cc1 | 1730 | 1420 | 1260 | 1400 |
| COc1cccc2c1N(CCCn1c(C)[n+](CC(=O)c3ccc4ccccc4c3)c3ccccc31)C[C@@H]1Cc3ccc(Br)cc3[C@H]21 | 1260 | 1120 | 950 | 1610 |
| COc1ccc(C(=O)C[n+]2cn(CCC(=O)N3C[C@@H]4Cc5ccccc5[C@@H]4c4cccc(OC)c43)c3cc(C)c(C)cc32)cc1 | 800 | 3160 | 2540 | 7530 |
